# Assay outcomes as filed in PubChem BioAssay.
# Env fusion inh: HIV envelope-mediated fusion inhibition | HeLa-JRFL Env/CEM21 cell fusion, luciferase | inhibition, % at 12.3 µM | 360,000 tested, 1.1% active | AID 651610;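 active = mean replicate inhibition score of at least 50 and every replicate individually at or above 50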;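 note: 0% = plate neutral controls and 100% = maraviroc near 300 nM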
# STK33 kinase inh: inhibitors of human STK33 kinase | 320,000 tested, 0.073% active | purified STK33, MBP phosphorylation, ADP-Glo luminescence | Q9BYT3 | inhibition, % at 10 µM;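 active = inhibition at or above 25%, using the most active replicate where run in duplicate; inactive = inhibition below 25%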
# CDK5 p35 inh: inhibitors of human CDK5/p35 kinase. AID 488839. inhibition, % at 10 µM. 330,000 tested, 0.01% active. Q00535+Q15078. Recombinant CDK5/p35, ADP-Glo luminescence, 60 min;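 active = highest replicate inhibition of at least 50% and at least 75% of replicates reaching 50%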;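 note: plate controls were DMSO neutral control for no effect and GW8510 at 10 µM for full effect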
# GSK3beta inhib: inhibitors of human GSK3beta kinase; GST-GSK3beta kinase, ADP-Glo luminescence, 60 min; hits give low values; 300,000 tested, 0.038% active; AID 2097; activity score (negative = inhibition), % at 10 µM;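 active = more than half of replicate wells score below -50%, meaning over 50% inhibition versus plate controls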;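 note: 0% = median DMSO wells and -100% = median GW8510 positive control wells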
#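 Assay system: GST-tagged human GSK3beta kinase, cell-free; Input: 1.6 ng GSK3beta; Medium: Tris/MgCl2 kinase buffer; Timing: 60 min enzyme reaction, room temperature; Signal: ADP-Glo luminescence quantifying ADP generated by kinase; Evaluation: score relative to plate controls; Benchmarks: DMSO neutral wells and GW8510 at 20 µM as positive.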
# INS-1E GSIS act: GLuc luminescence reporter in INS-1E cells, primary screen for activators of glucose-dependent secretion of insulin; INS-1E GLuc reporter insulin secretion, 2-3 h; activation, % at 16.6 µM; 370,000 tested, 0.61% active; AID 743287;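 active = lowest replicate activation of at least 40%, so every replicate reaches that level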;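 note: 0% = median of neutral control wells and 100% = median of IBMX positive control wells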
# GSK3 alpha inh: human GSK-3 alpha kinase inhibition. P49840. ADP-Glo luminescence, 60 min. inhibition, % at 10 µM. 320,000 tested, 0.1% active. AID 2650;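 active = more than half of replicates show inhibition above 20%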;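 note: GST-tagged GSK-3 alpha with peptide substrate and 25 µM ATP; 0% = DMSO neutral wells and 100% = GW8510 positive control wells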
# Target sequence (P49840 whole entry, looked up): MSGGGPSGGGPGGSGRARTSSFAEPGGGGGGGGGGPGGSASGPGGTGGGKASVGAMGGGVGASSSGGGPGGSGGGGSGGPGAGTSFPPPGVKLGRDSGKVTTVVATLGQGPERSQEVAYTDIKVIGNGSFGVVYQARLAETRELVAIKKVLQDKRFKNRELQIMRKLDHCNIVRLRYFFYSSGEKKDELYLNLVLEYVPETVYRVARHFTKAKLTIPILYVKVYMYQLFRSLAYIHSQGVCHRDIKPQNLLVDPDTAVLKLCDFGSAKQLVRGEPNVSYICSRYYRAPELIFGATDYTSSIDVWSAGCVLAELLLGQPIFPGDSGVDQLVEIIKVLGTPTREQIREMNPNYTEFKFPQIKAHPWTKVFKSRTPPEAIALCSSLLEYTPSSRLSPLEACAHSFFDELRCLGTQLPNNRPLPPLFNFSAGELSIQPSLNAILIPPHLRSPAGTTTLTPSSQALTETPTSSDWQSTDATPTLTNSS
# The depositor's hits bear a star; . = not tested or not shown; [ ] = remark or other dose. A selection: hits, their analogues and other compounds. The true share with any hit is near 1.4%.
SMILES,Env fusion inh,STK33 kinase inh,CDK5 p35 inh,GSK3beta inhib,INS-1E GSIS act,GSK3 alpha inh
COc1ccc2c3c([nH]c2c1)[C@@H](CO)N(C)CC31CN(S(=O)(=O)c2ccc(C)cc2)C1,.,.,.,.,-7,.
O=C(NC1CCCCCCC1)C1CCN(c2nc3ccccc3o2)CC1,75*,-2,2,3,.,-4
CCNC(=O)C[C@@H]1CC[C@@H]2[C@H](COC[C@H](O)CN2Cc2ccccc2F)O1,.,.,.,.,-6,.
COC(=O)Nc1nnc(CCc2ccccc2)s1,.,1,-1,-1,.,-1
C[C@@H]1CN([C@H](C)CO)C(=O)c2ccccc2-c2ccccc2CO[C@@H]1CN(C)Cc1cccc(C(F)(F)F)c1,.,.,.,.,61,.
Cc1ccc(NC(=O)c2ccc(CN3CCc4ccccc4C3)cc2)cc1,93*,0,1,0,.,0
COc1ccc(CSc2nnnn2C)cc1F,.,-1,-1,-1,.,-1
COc1ccc(S(=O)(=O)N2CCCCC2)cc1NC(=O)C1CCCC1,10,-2,0,.,52*,-4
O=c1c2ccccc2nnn1CCc1ccccc1,-14,.,.,.,3,.
CO[C@H](CN(C)S(=O)(=O)c1ccc(Cl)cc1)[C@@H](C)CN([C@@H](C)CO)S(=O)(=O)c1cccc(Cl)c1,77*[16.7 µM],.,.,.,-30,.
CS(=O)(=O)N1C[C@@H]2C(c3ccc(Br)cc3)[C@H](C1)N2Cc1ccc(F)cc1 (some centres not stated),.,.,.,.,-7,.
CCN(CCNCC(O)COc1ccccc1C(C)C)c1cccc(C)c1 (configuration not stated),18,1,0,-1,383*,-1
C=C1SC(=Nc2c(C)cccc2Cl)N(C(=O)c2sc3ccccc3c2Cl)C12CCCCC2,13,-1,-2,0,135*,-1
CCOc1ccc(CCNC(=O)CCNC(=O)c2ccco2)cc1OCC,13,0,1,0,92*,-2
Cc1c(C)c2cc(Cl)c(OCC(=O)Nc3ccccn3)cc2oc1=O,-9,.,.,.,2,.
COc1ccccc1CNC(=O)COC(=O)CSc1ccc(C)c(C)c1,68*,.,-3,.,65,.
CC(C)C#Cc1ccc2c(c1)O[C@H](CN(C)S(C)(=O)=O)[C@H](C)CN([C@@H](C)CO)S2(=O)=O,-38[16.7 µM],.,.,.,-4,.
C[C@@H]1CCCCO[C@H](CN(C)C)[C@H](C)CN([C@H](C)CO)C(=O)c2cc(NC(=O)Cc3ccccc3)ccc2O1,-11[16.7 µM],.,.,.,13,.
O=C1NC(=O)C(c2ccccc2[N+](=O)[O-])=C1Nc1ccc(O)c(Cl)c1,1,14,66*,.,.,.
Cc1cc(Cl)c(S(=O)(=O)N2CCSCC2)cc1OCC(=O)NC1CCCCC1,93*,-1,-3,0,.,-2
Cc1ccc(S(=O)(=O)c2ccc([N+](=O)[O-])o2)cc1,-198,.,0,.,99*,.
O=C(NC1CCC1)[C@H]1[C@H](CO)[C@H]2Cn3c(ccc(/C=C/c4ccccc4)c3=O)[C@H]2N1Cc1cncnc1,15[16.7 µM],.,.,.,-3,.
CC(C)(C)OC(=O)N[C@@H](Cc1ccccc1)c1nnc(S(=O)(=O)Cc2ccccc2)o1,47,0,.,.,169*,-1
CC(C)(C)N1C(=O)[C@H]2[C@@H](c3ccc(Br)cc3)N3C(=O)N(c4ccccc4)C(=O)[C@@]3(Cc3ccccc3)[C@H]2C1=O,68*,0,0,1,3,.
O=c1c2ccccc2nnn1CSc1nnc(COc2ccc(Cl)cc2)n1Cc1ccco1,70*,0,-1,2,.,0
SMILES,Env fusion inh,STK33 kinase inh,CDK5 p35 inh,GSK3beta inhib,INS-1E GSIS act,GSK3 alpha inh
COC(=O)CN(c1ccc(F)cc1)S(=O)(=O)c1ccccc1,-95,-1,1,0,.,-1
Cc1ccccc1-n1c(=O)n(Cc2ccccc2)c(=O)c2[nH]cnc21,-8,-1,0,1,.,-11
CN1C(=O)c2cc(NS(=O)(=O)c3ccccc3F)ccc2OC[C@H]2O[C@H](CC(=O)NC3Cc4ccccc4C3)CC[C@H]21,22[16.7 µM],.,.,.,-2,.
CCCC(=O)Nc1ccc2c(c1)OC[C@@H](C)N(C(=O)CN(C)C)C[C@@H](C)[C@H](OC)CN(C)C2=O,12[16.7 µM],.,.,.,1,.
O=C(O)C[C@H]1C=C[C@@H](NC(=O)CCN2CCCCC2)[C@@H](CO)O1,.,.,.,.,13,.
Nc1nnc(SC2CC(=O)N(c3ccccc3)C2=O)s1 (configuration not stated),58*,-1,0,-2,.,2
CCOC(=O)N1CCC(NC(=O)C2CCN(c3nc(-c4ccc(OC)cc4)no3)CC2)CC1,34*,1,3,1,.,-2
C[C@H](CO)N1C[C@H](C)[C@H](CN(C)C(=O)Nc2ccc(C(F)(F)F)cc2)Oc2ccc(NC(=O)CCCCCC(=O)Nc3ccccc3N)cc2CC1=O,8[16.7 µM],.,.,.,-7,.
COc1ccc(C2=NNC(=Nc3cc(S(=O)(=O)N(C)C)ccc3C)SC2)c(OC)c1,67*,-1,0,5,37,-2
CCOC(=O)c1c(CS(=O)(=O)c2ccccc2)n(C)c2cc(Br)c(O)c(CN(C)C)c12,67*,1,1,1,1,-1
Cn1c(=O)oc2cc(S(=O)(=O)NCc3ccncc3)ccc21,100*,0,1,3,.,0
Cc1c(C(=O)Nc2ccc3c(c2)OCCO3)sc2nc(-c3ccccc3)cn12,57*,0,3,0,-32,0
CCCOc1ccc2ccccc2c1/C=N/n1cnnc1,91*,0,0,-4,4,-1
O=C(CN1N=C(C(F)(F)F)CC1(O)c1ccc([N+](=O)[O-])cc1)c1ccccc1 (configuration not stated),-167,-1,-3,1,.,-1
O=C(NC(=S)Nc1ccc(NC(=O)c2cccs2)cc1)c1cc2ccccc2o1,4,-1,1,-4,74*,0
C[C@H]1CN([C@@H](C)CO)C(=O)c2cccc(NC(=O)C3CCOCC3)c2O[C@H]1CN(C)Cc1ccncc1,-13[16.7 µM],.,.,.,3,.
CCCCn1nc(C(=O)NC2CCCCCC2)c2ccccc2c1=O,21,0,-1,.,2,-2
Cc1[nH]cnc1C(=O)N/N=C/c1c(Cl)cccc1Cl,-23,27*,26,-29,0,33
O=S(=O)(c1ccccc1)N1[C@@H]2CNC[C@H]1C2c1ccc(-c2cccc(F)c2)cc1 (some centres not stated),.,.,.,.,2,.
O=C(C[C@@H]1C[C@@H]2c3cc(NC(=O)Nc4ccc(F)cc4)ccc3O[C@@H]2[C@H](CO)O1)NC1CCCCC1,12[16.7 µM],.,.,.,1,.
